Source: ChEMBL document CHEMBL2407028, “Discovery of novel oxazolidinedione derivatives as potent and selective mineralocorticoid receptor antagonists” (Bioorg Med Chem Lett, 2013)

Key:
Rattus norvegicus [1] = assay: Dose normalized AUC in rat at 1 mg/kg, iv; type: ADME, organism-based; parameters: dose 1 mg/kg, route intravenous; conditions: in vivo
Procedure, shortened: (§1)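 Rats dosed at 1 mg/kg iv (n = 2) or 1 mg/kg po (n = 3), formulated at 1 mg/mL in PEG 200:water (70:30). Blood concentrations measured by LC/MS/MS after protein precipitation with acetonitrile.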

Rattus norvegicus [2] = assay: Volume of distribution at steady state in rat at 1 mg/kg, iv and 1 mg/lg, po; type: ADME, organism-based; parameters: dose 1 mg/kg, route oral; conditions: in vivo; procedure, shortened: as §1
Rattus norvegicus [3] = assay: Dose normalized AUC in rat at 1 mg/kg, po; type: ADME, organism-based; parameters: dose 1 mg/kg, route oral; conditions: in vivo; procedure, shortened: as §1
Estrogen receptor beta = Estrogen receptor beta (Homo sapiens, UniProt Q92731); assay: Antagonist activity at estrogen receptor beta (unknown origin) by NH Pro assay
Sequence of Estrogen receptor beta (Q92731 whole entry): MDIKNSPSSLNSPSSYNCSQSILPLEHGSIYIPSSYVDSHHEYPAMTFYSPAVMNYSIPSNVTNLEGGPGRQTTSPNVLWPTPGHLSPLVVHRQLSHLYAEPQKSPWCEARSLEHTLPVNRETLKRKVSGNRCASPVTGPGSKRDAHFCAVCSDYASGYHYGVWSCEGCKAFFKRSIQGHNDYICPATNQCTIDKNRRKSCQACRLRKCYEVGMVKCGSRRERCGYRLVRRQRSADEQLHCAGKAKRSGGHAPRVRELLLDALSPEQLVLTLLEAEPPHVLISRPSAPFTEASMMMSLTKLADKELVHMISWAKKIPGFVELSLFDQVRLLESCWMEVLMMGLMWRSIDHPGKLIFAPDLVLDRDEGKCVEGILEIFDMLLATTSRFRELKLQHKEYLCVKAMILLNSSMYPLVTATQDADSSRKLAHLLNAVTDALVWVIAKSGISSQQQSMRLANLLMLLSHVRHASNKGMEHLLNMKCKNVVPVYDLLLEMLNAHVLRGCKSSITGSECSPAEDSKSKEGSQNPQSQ

Progesterone receptor [4] = target: T1, Progesterone receptor (Homo sapiens, UniProt P06401); assay: Agonist activity at progesterone receptor beta (unknown origin) by NH Pro assay
T1 sequence (P06401 whole entry): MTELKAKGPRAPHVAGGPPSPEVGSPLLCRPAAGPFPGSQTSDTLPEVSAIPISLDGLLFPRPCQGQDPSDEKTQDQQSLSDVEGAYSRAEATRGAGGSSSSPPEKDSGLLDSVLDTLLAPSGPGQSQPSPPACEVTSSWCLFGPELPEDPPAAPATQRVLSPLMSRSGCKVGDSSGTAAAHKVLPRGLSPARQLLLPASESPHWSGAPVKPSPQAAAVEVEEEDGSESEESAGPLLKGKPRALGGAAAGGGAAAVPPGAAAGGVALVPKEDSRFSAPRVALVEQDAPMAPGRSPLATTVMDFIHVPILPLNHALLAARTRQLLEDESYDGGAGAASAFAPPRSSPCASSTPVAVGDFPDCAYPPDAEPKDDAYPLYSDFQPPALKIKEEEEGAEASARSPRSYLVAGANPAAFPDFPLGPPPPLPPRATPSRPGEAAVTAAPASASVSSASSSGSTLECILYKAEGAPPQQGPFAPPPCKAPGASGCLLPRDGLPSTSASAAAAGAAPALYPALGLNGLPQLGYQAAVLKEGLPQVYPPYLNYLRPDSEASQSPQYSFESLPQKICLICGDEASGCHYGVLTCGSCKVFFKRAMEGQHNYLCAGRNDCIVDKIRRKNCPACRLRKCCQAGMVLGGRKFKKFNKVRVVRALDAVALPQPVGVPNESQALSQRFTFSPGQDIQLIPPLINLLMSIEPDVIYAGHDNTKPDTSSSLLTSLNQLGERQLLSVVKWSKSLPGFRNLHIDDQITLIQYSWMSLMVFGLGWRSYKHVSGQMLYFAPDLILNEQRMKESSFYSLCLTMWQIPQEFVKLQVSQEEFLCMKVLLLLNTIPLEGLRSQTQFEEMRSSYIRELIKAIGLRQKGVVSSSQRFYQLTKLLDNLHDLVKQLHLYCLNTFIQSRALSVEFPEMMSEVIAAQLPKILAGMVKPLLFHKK

Glucocorticoid receptor [5] = target: T2, Glucocorticoid receptor (Homo sapiens, UniProt P04150); assay: Antagonist activity at glucocorticoid receptor (unknown origin) by NH Pro assay
T2 sequence (P04150 whole entry): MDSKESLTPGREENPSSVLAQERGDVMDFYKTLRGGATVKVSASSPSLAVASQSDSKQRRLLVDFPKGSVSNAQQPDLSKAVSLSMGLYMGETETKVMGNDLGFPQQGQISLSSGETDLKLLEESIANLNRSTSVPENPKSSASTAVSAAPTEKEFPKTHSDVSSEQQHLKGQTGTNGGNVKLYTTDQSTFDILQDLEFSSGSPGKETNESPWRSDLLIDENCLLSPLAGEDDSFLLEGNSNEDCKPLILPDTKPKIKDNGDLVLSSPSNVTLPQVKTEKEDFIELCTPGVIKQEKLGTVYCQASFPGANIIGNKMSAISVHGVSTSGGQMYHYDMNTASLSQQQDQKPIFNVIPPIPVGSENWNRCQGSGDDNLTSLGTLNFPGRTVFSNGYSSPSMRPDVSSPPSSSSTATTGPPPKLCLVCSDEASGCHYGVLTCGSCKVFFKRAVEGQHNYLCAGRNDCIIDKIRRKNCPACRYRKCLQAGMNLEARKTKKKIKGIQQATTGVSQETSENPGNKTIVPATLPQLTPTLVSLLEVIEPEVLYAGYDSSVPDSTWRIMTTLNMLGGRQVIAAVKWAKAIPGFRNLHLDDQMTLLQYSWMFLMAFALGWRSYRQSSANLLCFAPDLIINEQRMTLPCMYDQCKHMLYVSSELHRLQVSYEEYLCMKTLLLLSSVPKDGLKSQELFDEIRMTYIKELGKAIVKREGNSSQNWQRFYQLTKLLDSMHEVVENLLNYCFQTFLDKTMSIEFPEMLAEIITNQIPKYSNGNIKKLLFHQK

[6] = Half life in rat at 1 mg/kg, iv and 1 mg/lg, po; type: ADME, organism-based; parameters: dose 1 mg/kg, route oral; conditions: in vivo; procedure, shortened: as §1
Androgen receptor = target: T3, Androgen receptor (Homo sapiens, UniProt P10275); assay: Antagonist activity at androgen receptor (unknown origin) by NH Pro assay
T3 sequence (P10275 whole entry): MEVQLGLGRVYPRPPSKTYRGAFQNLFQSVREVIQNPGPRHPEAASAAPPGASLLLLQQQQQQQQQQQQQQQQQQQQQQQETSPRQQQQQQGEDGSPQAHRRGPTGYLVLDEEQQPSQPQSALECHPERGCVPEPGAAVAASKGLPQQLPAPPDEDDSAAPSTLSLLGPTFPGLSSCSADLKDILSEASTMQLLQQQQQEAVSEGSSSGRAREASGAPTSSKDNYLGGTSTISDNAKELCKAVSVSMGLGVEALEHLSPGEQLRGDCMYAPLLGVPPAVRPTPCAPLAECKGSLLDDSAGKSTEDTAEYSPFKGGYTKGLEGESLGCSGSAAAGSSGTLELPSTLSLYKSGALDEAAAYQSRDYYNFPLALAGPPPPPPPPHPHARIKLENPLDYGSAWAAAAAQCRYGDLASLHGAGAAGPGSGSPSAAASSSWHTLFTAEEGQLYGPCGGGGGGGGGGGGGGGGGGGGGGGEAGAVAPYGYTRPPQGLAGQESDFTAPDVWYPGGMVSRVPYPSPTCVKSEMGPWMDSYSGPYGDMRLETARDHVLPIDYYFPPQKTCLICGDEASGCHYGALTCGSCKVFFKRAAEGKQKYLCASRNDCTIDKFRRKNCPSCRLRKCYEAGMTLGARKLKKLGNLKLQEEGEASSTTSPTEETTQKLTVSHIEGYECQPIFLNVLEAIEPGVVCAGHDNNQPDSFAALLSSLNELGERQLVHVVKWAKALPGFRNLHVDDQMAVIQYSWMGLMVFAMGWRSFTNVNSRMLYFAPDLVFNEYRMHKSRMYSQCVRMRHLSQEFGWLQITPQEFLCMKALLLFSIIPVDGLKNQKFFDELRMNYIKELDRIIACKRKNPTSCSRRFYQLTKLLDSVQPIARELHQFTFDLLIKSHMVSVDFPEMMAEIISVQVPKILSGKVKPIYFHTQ

[7] = Oral bioavailability in rat at 1 mg/kg; type: ADME, organism-based; conditions: in vivo; procedure, shortened: as §1
Progesterone receptor [8] = target: T1, Progesterone receptor; assay: Antagonist activity at progesterone receptor beta (unknown origin) by NH Pro assay
Glucocorticoid receptor [9] = target: T2, Glucocorticoid receptor; assay: Agonist activity at glucocorticoid receptor (unknown origin) by NH Pro assay

AUC/dose (Rattus norvegicus [1]) [µM·kg·h/mg]	Vdss (Rattus norvegicus [2]) [L/kg]	AUC/dose (Rattus norvegicus [3]) [µM·kg·h/mg]	IC50 (Estrogen receptor beta) [µM]	EC50 (Progesterone receptor [4]) [µM]	IC50 (Glucocorticoid receptor [5]) [µM]	half-life [6] [h]	IC50 (Androgen receptor) [µM]	bioavailability [7] [%]	IC50 (Progesterone receptor [8]) [µM]	EC50 (Glucocorticoid receptor [9]) [µM]	Structure (SMILES)
0.89	4.7	0.24	15	> 20	> 20	2.5	12	28	8.1	> 20	COc1cc(CNC(=O)[C@@]2(Cc3ccccc3)OC(=O)N([C@@H]3CCc4ccccc43)C2=O)cc(OC)c1
0.46	7.9	0.24	15	> 20	11	2.3	> 20	63	3.6	> 20	C[C@H](c1ccc(F)cc1)N1C(=O)O[C@](Cc2ccc(F)cc2)(C(=O)NCc2ccc(Cl)c(Cl)c2)C1=O
